Assay results published in ChEMBL document CHEMBL1800061 (J Med Chem, 2010).
Activity calls are given as the source filed them. No cut-off for these calls is given here.

Columns and labels:
Mus musculus [1] = experiment: Decrease in RB protein level in HCT116 xenografted nude BALB/c mouse at 25 mg/kg/day, po measured after 14 days by immunostaining […] relative to control; format: organism-based; parameters: route oral; conditions: in vivo, 336 h
In short: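 Tumours from the oral HCT116 xenograft study were formalin-fixed and paraffin-embedded. Sections were immunostained for Rb, with antigen retrieval by microwaving 10 min in 10 mmol/L citrate at pH 6.0. At least 1000 nuclei per section were scored for percent positive cells, with t test against vehicle.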

[2] = molecular target: G1/S-specific cyclin-D1 (Homo sapiens) (UniProt P24385); experiment: Inhibition of cyclin D1-mediated phosphorylation of RB protein in human HCT116 cells after 4 hrs by immunoblotting analysis; format: cell-based; conditions: HCT-116
Chain of G1/S-specific cyclin-D1 (Homo sapiens) (P24385 whole entry): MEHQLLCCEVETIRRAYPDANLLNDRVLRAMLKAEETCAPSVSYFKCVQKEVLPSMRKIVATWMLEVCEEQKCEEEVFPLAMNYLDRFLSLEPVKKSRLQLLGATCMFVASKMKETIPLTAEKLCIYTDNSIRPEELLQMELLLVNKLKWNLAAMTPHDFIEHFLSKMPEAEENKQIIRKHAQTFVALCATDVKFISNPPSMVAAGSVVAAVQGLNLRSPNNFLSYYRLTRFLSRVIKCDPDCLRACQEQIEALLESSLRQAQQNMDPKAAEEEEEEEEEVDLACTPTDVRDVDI
In short: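 HCT116 cells grown in DMEM with 10% FCS were plated at 8×10^5 per dish and treated after 24 h with compound in DMSO. Lysis was done 4 h later in RIPA buffer with phosphatase and protease inhibitor cocktails, and protein was quantified by BCA. Whole-cell lysates were immunoblotted for phospho-RB (Ser-780, Ser-795, Ser-801, Ser-807/811, Thr-821) and RNA polymerase II CTD Ser-2.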

[3] = molecular target: Serine/threonine-protein kinase N2 (Homo sapiens) (UniProt Q16513); experiment: Inhibition of PRK2 assessed as residual enzyme activity at 10 uM
[4] = Plasma protein binding in mouse at 10 uM; format: ADME, cell-free; conditions: read-out: PPB (converted)
In short: (§1)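 Plasma protein binding in human and mouse plasma, test concentration 10 μM. Reported as percent bound, mean (range).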

Mus musculus [5] = experiment: Inhibition of cyclin-dependent kinase substrate […] phosphorylation in nude BALB/c mouse PBMC at 75 to 100 mg/kg, po measured after 24 hrs by immunostaining and flow cytometric analysis; format: organism-based; parameters: dose 75-100 mg/kg, route oral; conditions: in vivo
In short: (§2)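 Female nu/nu-BALB/c athymic nude mice (7 weeks old) given a single oral gavage dose in 28% PEG300/5% dimethylacetamide/10% HPB cyclodextrin in water. PBMC were isolated from cardiac blood after red-cell lysis, then fixed, permeabilized and stained with primary antibodies (1:100, 1 h, RT) and an Alexa Fluor 488 secondary (1:200, 1 h). Read-out was flow cytometry; n=4 (n=3 at 100 mg/kg).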

[6] = molecular target: Insulin receptor-related protein (Homo sapiens, UniProt P14616); experiment: Inhibition of IRR at 0.1 uM
Chain of Insulin receptor-related protein (P14616 27-742 limits assumed): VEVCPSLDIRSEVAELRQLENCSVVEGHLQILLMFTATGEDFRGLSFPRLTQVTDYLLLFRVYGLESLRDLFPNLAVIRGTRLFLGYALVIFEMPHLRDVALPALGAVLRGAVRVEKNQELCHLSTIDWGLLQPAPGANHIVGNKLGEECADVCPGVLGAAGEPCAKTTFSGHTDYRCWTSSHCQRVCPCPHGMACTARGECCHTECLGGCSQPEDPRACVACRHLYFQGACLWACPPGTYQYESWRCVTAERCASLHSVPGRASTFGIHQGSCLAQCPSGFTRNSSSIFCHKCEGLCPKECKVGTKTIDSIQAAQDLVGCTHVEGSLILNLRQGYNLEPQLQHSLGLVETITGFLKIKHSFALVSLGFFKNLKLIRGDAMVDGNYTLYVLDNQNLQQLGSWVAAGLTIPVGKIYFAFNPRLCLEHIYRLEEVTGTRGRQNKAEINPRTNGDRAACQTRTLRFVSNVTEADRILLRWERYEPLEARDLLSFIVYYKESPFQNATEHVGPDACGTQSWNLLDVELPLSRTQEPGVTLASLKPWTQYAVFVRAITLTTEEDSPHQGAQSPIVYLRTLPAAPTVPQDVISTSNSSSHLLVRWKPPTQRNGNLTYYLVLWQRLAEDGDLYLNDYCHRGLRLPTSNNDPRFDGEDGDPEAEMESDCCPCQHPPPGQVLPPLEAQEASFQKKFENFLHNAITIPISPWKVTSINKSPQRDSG
Chain of Insulin receptor-related protein (P14616 747-1297 limits assumed): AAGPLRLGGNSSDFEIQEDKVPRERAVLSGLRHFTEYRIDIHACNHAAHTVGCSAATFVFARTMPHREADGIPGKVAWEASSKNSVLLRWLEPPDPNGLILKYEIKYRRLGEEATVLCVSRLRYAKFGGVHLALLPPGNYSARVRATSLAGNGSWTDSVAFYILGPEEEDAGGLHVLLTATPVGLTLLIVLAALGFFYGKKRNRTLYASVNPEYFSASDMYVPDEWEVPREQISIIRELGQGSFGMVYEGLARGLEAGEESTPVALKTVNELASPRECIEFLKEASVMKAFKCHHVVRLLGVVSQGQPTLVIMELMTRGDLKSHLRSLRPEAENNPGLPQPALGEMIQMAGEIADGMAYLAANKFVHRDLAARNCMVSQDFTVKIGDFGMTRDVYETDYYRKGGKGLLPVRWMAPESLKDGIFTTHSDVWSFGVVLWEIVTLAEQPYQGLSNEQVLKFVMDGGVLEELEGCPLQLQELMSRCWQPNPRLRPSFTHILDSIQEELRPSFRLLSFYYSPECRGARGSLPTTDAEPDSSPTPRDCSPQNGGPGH

[7] = molecular target: Serine/threonine-protein kinase 3 (Homo sapiens) (UniProt Q13188); experiment: Inhibition of MST2 assessed as residual enzyme activity at 10 uM
Chain of Serine/threonine-protein kinase 3 (Homo sapiens) (Q13188 whole entry): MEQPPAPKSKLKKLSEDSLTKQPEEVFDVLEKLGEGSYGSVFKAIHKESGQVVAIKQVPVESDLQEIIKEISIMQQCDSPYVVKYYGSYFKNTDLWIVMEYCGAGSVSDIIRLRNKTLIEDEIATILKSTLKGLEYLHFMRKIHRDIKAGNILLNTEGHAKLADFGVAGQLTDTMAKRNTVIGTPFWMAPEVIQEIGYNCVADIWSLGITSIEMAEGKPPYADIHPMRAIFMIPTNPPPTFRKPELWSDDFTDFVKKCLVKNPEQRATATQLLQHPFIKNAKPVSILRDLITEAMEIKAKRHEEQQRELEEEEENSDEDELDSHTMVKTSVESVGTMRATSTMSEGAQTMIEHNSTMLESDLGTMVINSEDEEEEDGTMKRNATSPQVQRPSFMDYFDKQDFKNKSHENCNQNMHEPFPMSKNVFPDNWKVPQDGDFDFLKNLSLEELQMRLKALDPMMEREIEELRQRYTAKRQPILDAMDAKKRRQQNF

MCF7 [8] = experiment: Cell cycle arrest in human MCF7 cells assessed as reduction in cells at G1 phase at 1 to 10 umol/L after 24 hrs by propidium iodide staining based flow cytometric analysis; format: functional
[9] = Plasma protein binding in human at 10 uM; format: ADME, cell-free; conditions: read-out: PPB (converted); in short: as §1
[10] = molecular target: G1/S-specific cyclin-D1 (Homo sapiens) (UniProt P24385); experiment: Inhibition of cyclin D1 in human HCT116 cells assessed as decrease in protein level at 1 umol/L after 24 hrs by immunoblotting analysis; format: cell-based; conditions: HCT-116
In short: (§3)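 HCT116 colon cancer cells were kept in DMEM with 10% FCS. Cells (8×10^5) were plated, dosed 24 h later, and exposed for 4 or 24 h. Whole-cell lysates were made in RIPA buffer with phosphatase and protease inhibitor cocktails and normalised by BCA protein assay. They were immunoblotted for phospho-sites, total proteins and cyclins.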

[11] = molecular target: Mitogen-activated protein kinase 3 (Homo sapiens, UniProt P27361); experiment: Inhibition of ERK1 at 0.1 uM
MCF7 [12] = experiment: Cell cycle arrest in human MCF7 cells assessed as concomitant increase in cells at G2/M phase at 1 to 10 umol/L after 24 hrs by propidium iodide staining based flow cytometric analysis; format: functional
[13] = molecular target: Glycogen synthase kinase-3 beta (Homo sapiens) (UniProt P49841); experiment: Inhibition of GSK3-beta assessed as residual enzyme activity at 10 uM
Chain of Glycogen synthase kinase-3 beta (Homo sapiens) (P49841 whole entry, looked up): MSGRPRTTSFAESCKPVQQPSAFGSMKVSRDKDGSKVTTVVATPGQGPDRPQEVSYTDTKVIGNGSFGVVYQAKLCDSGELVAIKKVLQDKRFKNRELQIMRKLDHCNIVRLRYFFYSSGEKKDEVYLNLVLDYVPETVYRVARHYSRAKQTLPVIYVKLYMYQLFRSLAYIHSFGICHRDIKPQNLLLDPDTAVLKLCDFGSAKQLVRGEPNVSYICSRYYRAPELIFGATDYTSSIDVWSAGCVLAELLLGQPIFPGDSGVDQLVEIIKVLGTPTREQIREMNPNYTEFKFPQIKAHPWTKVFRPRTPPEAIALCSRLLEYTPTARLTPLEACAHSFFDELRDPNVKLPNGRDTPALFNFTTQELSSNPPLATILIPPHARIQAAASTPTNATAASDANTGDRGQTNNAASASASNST

Mus musculus [14] = experiment: Inhibition of cyclin-dependent kinase substrate RB phosphorylation at Thr 821 in HCT116 xenografted nude BALB/c mouse at 25 mg/kg/day, po measured after 14 days by immunostaining and […] relative to control; format: organism-based; parameters: route oral; conditions: in vivo, 336 h
In short: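 HCT116 cells (5 × 10^6) were injected subcutaneously into the flank of female nu/nu-BALB/c nude mice. Mice were randomized at 100-200 mm3 and dosed daily by oral gavage for 14 days (vehicle 28% PEG300/5% dimethylacetamide/10% HPB cyclodextrin in water). Tumors were formalin-fixed and paraffin-embedded for Rb pSer807/811 or pThr821 immunohistochemistry (citrate pH 6.0 microwave retrieval), scoring >1000 cells per section. Student's t test.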

Mus musculus [15] = experiment: Inhibition of cyclin-dependent kinase substrate […] phosphorylation at Ser5 in nude BALB/c mouse PBMC at 25 mg/kg, po measured after 6 hrs by immunostaining and flow cytometric analysis; format: functional; in short: as §2
HCT-116 = experiment: Antitumor activity against human HCT116 cells xenografted in po dosed nude BALB/c mouse assessed as decrease in tumor volume measured after 14 days relative to control on day 1; format: functional, organism-based
[16] = molecular target: MAP kinase-interacting serine/threonine-protein kinase 2 (Homo sapiens) (UniProt Q9HBH9); experiment: Inhibition of MNK2 assessed as residual enzyme activity at 10 uM
[17] = molecular target: Casein kinase I isoform alpha (Homo sapiens, UniProt P48729); experiment: Inhibition of CK1 assessed as residual enzyme activity at 10 uM
[18] = molecular target: Cyclin-dependent kinase 1 (Homo sapiens) (UniProt P06493); experiment: Inhibition of CDK1-mediated phosphorylation of […] in human HCT116 cells after 4 hrs by immunoblotting analysis; format: cell-based; conditions: HCT-116; in short: as §3
Chain of Cyclin-dependent kinase 1 (Homo sapiens) (P06493 whole entry, looked up): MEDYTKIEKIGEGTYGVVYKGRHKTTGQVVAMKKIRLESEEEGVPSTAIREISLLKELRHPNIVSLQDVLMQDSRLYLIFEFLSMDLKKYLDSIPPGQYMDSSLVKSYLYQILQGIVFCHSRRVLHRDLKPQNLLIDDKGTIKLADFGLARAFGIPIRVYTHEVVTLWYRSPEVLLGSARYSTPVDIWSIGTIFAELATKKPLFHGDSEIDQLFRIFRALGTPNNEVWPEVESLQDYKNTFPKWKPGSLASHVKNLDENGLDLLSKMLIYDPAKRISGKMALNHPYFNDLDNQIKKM

[19] = molecular target: Tyrosine-protein kinase CSK (Homo sapiens) (UniProt P41240); experiment: Inhibition of CSK assessed as residual enzyme activity at 10 uM
Chain of Tyrosine-protein kinase CSK (Homo sapiens) (P41240 2-450 limits assumed): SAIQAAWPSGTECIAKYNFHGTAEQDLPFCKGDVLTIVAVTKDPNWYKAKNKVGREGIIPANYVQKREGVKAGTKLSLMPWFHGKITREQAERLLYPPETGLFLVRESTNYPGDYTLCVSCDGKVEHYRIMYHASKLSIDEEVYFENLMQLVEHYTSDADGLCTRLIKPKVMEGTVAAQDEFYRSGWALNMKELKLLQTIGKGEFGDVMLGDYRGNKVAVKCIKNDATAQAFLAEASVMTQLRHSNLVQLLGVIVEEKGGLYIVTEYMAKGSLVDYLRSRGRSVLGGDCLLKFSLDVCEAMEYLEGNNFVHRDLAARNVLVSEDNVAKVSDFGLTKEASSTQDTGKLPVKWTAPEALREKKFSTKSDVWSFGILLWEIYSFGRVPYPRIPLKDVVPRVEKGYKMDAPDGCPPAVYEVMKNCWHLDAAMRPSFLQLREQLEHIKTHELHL

[20] = molecular target: Serine/threonine-protein kinase PAK 4 (Homo sapiens) (UniProt O96013); experiment: Inhibition of PAK4 assessed as residual enzyme activity at 10 uM
[21] = molecular target: Mitogen-activated protein kinase 1 (Homo sapiens, UniProt P28482); experiment: Inhibition of ERK2 assessed as residual enzyme activity at 10 uM
[22] = molecular target: Serine/threonine-protein kinase 26 (Homo sapiens) (UniProt Q9P289); experiment: Inhibition of MST4 assessed as residual enzyme activity at 10 uM
Chain of Serine/threonine-protein kinase 26 (Homo sapiens) (Q9P289 2-416 limits assumed): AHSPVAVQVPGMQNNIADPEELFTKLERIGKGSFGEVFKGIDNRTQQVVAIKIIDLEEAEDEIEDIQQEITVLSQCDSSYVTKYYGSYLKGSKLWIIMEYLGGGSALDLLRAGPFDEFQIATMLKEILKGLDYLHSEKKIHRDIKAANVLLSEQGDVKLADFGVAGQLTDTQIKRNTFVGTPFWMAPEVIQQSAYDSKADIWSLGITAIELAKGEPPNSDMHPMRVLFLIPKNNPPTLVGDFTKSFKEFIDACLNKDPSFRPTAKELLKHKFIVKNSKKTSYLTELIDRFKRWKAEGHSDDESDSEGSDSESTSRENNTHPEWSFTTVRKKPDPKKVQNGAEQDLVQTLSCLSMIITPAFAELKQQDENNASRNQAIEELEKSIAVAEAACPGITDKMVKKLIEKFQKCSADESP

[23] = Inhibition of PKBbeta assessed as residual enzyme activity at 10 uM
[24] = molecular target: Protein kinase C alpha type (Homo sapiens) (UniProt P17252); experiment: Inhibition of PKCalpha assessed as residual enzyme activity at 10 uM
[25] = molecular target: Cyclin-T1/Cyclin-dependent-like kinase 5 (Homo sapiens, UniProt O60563+Q00535); experiment: Inhibition of CDK5/cyclinT assessed as amount of ATP released by luciferase activity based PKLight assay; format: protein-complex assay
[26] = molecular target: Serine/threonine-protein kinase Chk2 (Homo sapiens) (UniProt O96017); experiment: Inhibition of CHK2 assessed as residual enzyme activity at 10 uM
Chain of Serine/threonine-protein kinase Chk2 (Homo sapiens) (O96017 whole entry): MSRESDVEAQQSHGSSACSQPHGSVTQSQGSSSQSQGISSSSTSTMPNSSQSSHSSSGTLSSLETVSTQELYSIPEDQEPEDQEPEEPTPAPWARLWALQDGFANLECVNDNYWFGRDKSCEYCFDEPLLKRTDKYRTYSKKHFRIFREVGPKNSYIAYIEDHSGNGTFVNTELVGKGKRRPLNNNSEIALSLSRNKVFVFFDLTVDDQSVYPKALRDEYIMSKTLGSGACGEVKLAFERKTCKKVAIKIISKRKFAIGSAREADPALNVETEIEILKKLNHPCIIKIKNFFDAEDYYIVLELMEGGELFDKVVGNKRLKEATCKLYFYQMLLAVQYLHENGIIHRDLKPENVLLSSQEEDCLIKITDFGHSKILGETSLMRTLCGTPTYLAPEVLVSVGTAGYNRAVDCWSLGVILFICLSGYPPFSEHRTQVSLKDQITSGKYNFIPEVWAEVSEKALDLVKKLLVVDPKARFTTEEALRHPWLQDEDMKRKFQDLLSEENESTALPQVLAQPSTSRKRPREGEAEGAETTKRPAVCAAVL

[27] = Antiproliferative activity against human HUVEC cells after 72 hrs by sulforhodamine B assay; format: cell-based
In short: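 HUVEC cells grown per supplier's protocols and treated with increasing concentrations for 72 h. Growth read by sulforhodamine B assay. Mean IC50 from at least three replicates, with SD.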

[28] = Oral bioavailability in mouse at 10 mg/kg; format: ADME, organism-based; conditions: in vivo

With `CC(C)c1cnn2c(NCc3ccccc3)cc(N[C@@H](CO)[C@H](O)CO)nc12` the Activity (Mus musculus [1]) was “Not Active”, the inhibition [2] was “inactive” and the Activity [3] was 106%. For the same molecule, the fraction unbound at 10 µM [4] was 0.117, the “inhibition (INH)” value (Mus musculus [5]) was “Not Active” and the inhibition [6] was less than 50%. For the same molecule, the Activity [7] was 86%, the Activity (MCF7 [8]) was “Active” and the fraction unbound at 10 µM [9] was 0.057. The inhibition [10] was “Active”, the inhibition [11] was less than 50% and the Activity (MCF7 [12]) was “Active”. For the same molecule, the Activity [13] was 63%, the “inhibition (INH)” value (Mus musculus [14]) was “Active” and the inhibition in vivo at 25 mg/kg (Mus musculus [15]) was 25%. For the same molecule, the Activity (HCT-116) was “Dose-dependent effect”, the Activity [16] was 136% and the Activity [17] was 19%. For the same molecule, the inhibition [18] was “inactive”, the Activity [19] was 77% and the Activity [20] was 55%. For the same molecule, the Activity [21] was 26%, the Activity [22] was 92% and the Activity [23] was 105%. It also gave an Activity [24] of 96%, an IC50 [25] of 0.03 µM and an Activity [26] of 61%. For the same molecule, the GI50 at 72 h [27] was 6.3 µM and the bioavailability [28] was 88%.
